Assay results published in PMC11500341 (Scientific Reports, 2024).
pKd: −log10 of the molar value. No end group written: not given here.

How the values were obtained:
LIMK1 = LIMK1 concentration in serum and tumor tissue of mice by SPR; assay type: in vivo, Swiss Albino mice; settings: 300 μm FGDWS, Mean ± SD
MCF-7 cells [1] = assay: MTT cell viability assay, MCF-7; assay type: cell-based; settings: 24, 48 and 72 h
MCF-7 cells [2] = assay: Annexin V-FITC / PI assay, flow cytometry, MCF-7; assay type: cell-based; settings: 72 h
Procedure, shortened: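 Test compound given to MCF-7 cells (0.2 × 10^6 per 35 mm dish) in these treatment groups: control, 0.05% DMSO vehicle, three test compound levels, doxorubicin, and doxorubicin plus the top level. Cells were trypsinized, washed twice in PBS and resuspended in binding buffer. Annexin V-FITC was added for 10 min, then PI (from a 50 µg/ml stock) for 20 min. Flow cytometry quadrants gave early apoptotic, late apoptotic, necrotic and healthy fractions.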

MDA-MB-231 cells [3] = assay: MTT cell viability assay, MDA-MB-231; assay type: cell-based; settings: 24, 48 and 72 h
Procedure, shortened: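 MDA-MB-231 cells (passage 28–33; DMEM with 10% FBS and 1% penicillin/streptomycin) were seeded at 5 × 10^3 per well and left overnight. Four test compound doses were added for 24, 48 or 72 h at 37 °C in 5% CO2. MTT (5 mg/ml solution) was added for 4 h, medium removed, formazan dissolved in DMSO and read at 570 nm. Results were expressed as percent viability.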

Phospho-p38α (Y-182) = assay: Phospho-p38α concentration in serum and tumor tissue of mice by SPR; assay type: in vivo, Swiss Albino mice; settings: 300 μm FGDWS, Mean ± SD, p-value 0.0001
[4] = tested on: Caspase 3/7 in MCF-7 cells; assay: Caspase glow 3/7 assay, MCF-7; assay type: cell-based; settings: p ≤ 0.0001
HEK-293 cells = assay: MTT cell viability assay, HEK-293; assay type: cell-based; settings: 25-500 μm FGDWS, 24, 48 and 72 h
Procedure, shortened: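 HEK-293 cells (DMEM, 10% FBS, passage 28–33) were seeded at 4 × 10^3 per well and adhered overnight. Test compound was added at 25, 50, 100, 150, 300 and 500 for 24, 48 and 72 h at 37 °C, 5% CO2. MTT (5 mg/ml) was incubated for 4 h, medium removed and DMSO added. Absorbance at 570 nm gave percent viability.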

VEGF = assay: Western blot, VEGF expression; assay type: cell-based, human; settings: MCF-7 and MDA-MB-231; after treatments
Procedure, shortened: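 MCF-7 and MDA-MB-231 lysates were taken 48 h and 72 h after the treatment groups. Protein was quantified by BCA and 30 µg run on 10% SDS-PAGE, then transferred to PVDF. Membranes were blocked 2 h in 5% milk in TBS-T. Mouse anti-human VEGF (1:300, in 5% BSA TBS-T) was applied overnight at 4 °C, then 2 h at room temperature. Detection used HRP goat anti-mouse (1:4000) and ECL, with band densitometry.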

Rac1 [5] = assay: Western blot, Rac1 expression; assay type: cell-based, human; settings: for % change of protein expression: vs CT; for Rac1 expression (in words): 48 and 72 h
Procedure, shortened: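 MCF-7 cells (DMEM, 10% FBS) were treated per group for 48 and 72 h. Lysate protein was measured by BCA, and 30 µg was run on 10% SDS-PAGE and transferred to PVDF. Blots were blocked in 5% milk/TBS-T for 2 h. Rabbit anti-Rac1 (1:250) and GAPDH (1:500) antibodies were applied overnight at 4 °C, then 2 h at room temperature. HRP secondary (1:4000) and ECL detection followed, with band densitometry.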

MDA-MB-231 cells [6] = assay: Cell migration; assay type: cell-based; settings: after 48 h and 72 h
Procedure, shortened: (§1)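 Cells were seeded at 0.2 × 10^6 per 35 mm dish in DMEM with 10% FBS and left to adhere overnight at 37 °C in 5% CO2. Monolayers were scratched with a sterile pipette tip and imaged at time zero. They were then treated: control, 0.05% DMSO vehicle, three test compound levels, doxorubicin, and doxorubicin plus the top level. The scratched area was re-imaged at 24, 48 and 72 h.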

MCF-7 cells [7] = assay: Cell migration; assay type: cell-based; settings: after 48 h and 72 h
Procedure, shortened: as §1

[8] = tested on: Caspase 3/7 in MDA-MB-231 cells; assay: Caspase glow 3/7 assay, MDA-MB-231; assay type: cell-based; settings: p ≤ 0.0001
Procedure, shortened: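 MDA-MB-231 cells were seeded at 5 × 10^3 per well and adhered overnight. They were exposed to the test compound (P1 75, P2 150, P3 300), Dox 0.2 or Dox + P3 for 24, 48 or 72 h. Caspase-Glo 3/7 reagent (substrate/luciferase) was added, followed by 30–60 min at 25 °C. Luminescence was then read.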

Phospho-Cofilin1 (S-3) = assay: Phospho-Cofilin1 concentration in serum and tumor tissue of mice by SPR; assay type: in vivo, Swiss Albino mice; settings: 300 μm FGDWS, Mean ± SD
MDA-MB-231 cells [9] = assay: Annexin V-FITC / PI assay, flow cytometry, MDA-MB-231; assay type: cell-based
Procedure, shortened: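 Cells were seeded at 0.2 × 10^6 per 35 mm dish and treated per group: control, vehicle (0.05% DMSO), test compound P1 75, P2 150, P3 300, Dox 0.2, or Dox + P3. They were then trypsinized, washed twice in PBS and resuspended in 1X binding buffer. Staining was annexin V-FITC for 10 min, then PI (50 µg/ml stock) for 20 min. Flow cytometry gave four-quadrant populations.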

Rac1 [10] = target: Rac1 (Homo sapiens, UniProt P63000); assay: SPR binding of peptide to immobilized Rac1
Cofilin1 = Cofilin1 concentration in serum and tumor tissue of mice by SPR; assay type: in vivo, Swiss Albino mice; settings: 300 μm FGDWS, Mean ± SD
[11] = MCF-7, 48 h, P3 300 μm / Dox 0.2 μm / Dox + P3 0.2 μm + 300 μm
[12] = MCF-7, 72 h, P3 300 μm / Dox 0.2 μm / Dox + P3 0.2 μm + 300 μm
[13] = MDA-MB-231, 48 h, P3 300 μm / Dox 0.2 μm / Dox + P3 0.2 μm + 300 μm
[14] = MDA-MB-231, 72 h, P3 300 μm / Dox 0.2 μm / Dox + P3 0.2 μm + 300 μm

## FGDWS [FGDWS]
LIMK1; serum, day 45, p-value 0.0001
  LIMK1 concentration: 6.86 ± 1.46 ng/µL
LIMK1; tumor tissue lysate, p-value 0.005
  LIMK1 concentration: 6.37 ± 1.04 ng/µL
MCF-7 cells [1]
  cell viability, dose and time dependence: decreased in dose dependent manner with time
MCF-7 cells [2]
  population of apoptotic cells, dose dependence: increased with increasing FGDWS doses P1 to P3
MDA-MB-231 cells [3]
  cell viability, dose and time dependence: decreased in dose dependent manner with time
Phospho-p38α (Y-182); serum, day 45
  Phospho-p38α concentration: 2.66 ± 0.16 ng/µL
Phospho-p38α (Y-182); tumor tissue lysate
  Phospho-p38α concentration: 2.77 ± 0.11 ng/µL
[4]; MCF-7, 48 h, P1 75 μm
  fold change in RLU with respect to control (caspase 3/7): 0.24
[4]; MCF-7, 48 h, P2 150 μm
  fold change in RLU with respect to control (caspase 3/7): 0.402
[4]; [11]
  fold change in RLU with respect to control (caspase 3/7): 0.93
[4]; MCF-7, 72 h, P1 75 μm
  fold change in RLU with respect to control (caspase 3/7): 0.33
[4]; MCF-7, 72 h, P2 150 μm
  fold change in RLU with respect to control (caspase 3/7): 0.47
[4]; [12]
  fold change in RLU with respect to control (caspase 3/7): 0.66
HEK-293 cells
  toxic effect on normal cells: no toxic effect
VEGF
  VEGF expression (in words): downregulated after treatments with peptide and Dox
Rac1 [5]; MCF-7, 48 h, P1 75 μm
  % change of protein expression: 1.08%
Rac1 [5]; [11]
  % change of protein expression: 25.84%
Rac1 [5]; MCF-7, 72 h, P1 75 μm
  % change of protein expression: 12.74%
Rac1 [5]; [12]
  % change of protein expression: 31.23%
Rac1 [5]; MCF-7
  Rac1 expression (in words): downregulated significantly with increase in concentration of peptide dose from P1 to P3
Rac1 [5]; MDA-MB-231, 48 h, P1 75 μm
  % change of protein expression: 21.41%
Rac1 [5]; [13]
  % change of protein expression: 36.01%
Rac1 [5]; MDA-MB-231, 72 h, P1 75 μm
  % change of protein expression: 15.03%
Rac1 [5]; [14]
  % change of protein expression: 48.31%
Rac1 [5]; MDA-MB-231
  Rac1 expression (in words): downregulated significantly with increase in concentration of peptide dose from P1 to P3
MDA-MB-231 cells [6]
  rate of cell proliferation and migration (ranking): slowest in Dox + P3 followed by Dox, P3, P2 and P1
MCF-7 cells [7]
  rate of cell proliferation and migration (ranking): slowest in Dox + P3 followed by Dox, P3, P2 and P1
[8]; MDA-MB-231, 48 h, P1 75 μm
  fold change in RLU with respect to control (caspase 3/7): 0.16
[8]; MDA-MB-231, 48 h, P2 150 μm
  fold change in RLU with respect to control (caspase 3/7): 0.25
[8]; [13]
  fold change in RLU with respect to control (caspase 3/7): 0.305
[8]; MDA-MB-231, 72 h, P1 75 μm
  fold change in RLU with respect to control (caspase 3/7): 0.35
[8]; MDA-MB-231, 72 h, P2 150 μm
  fold change in RLU with respect to control (caspase 3/7): 0.57
[8]; [14]
  fold change in RLU with respect to control (caspase 3/7): 0.65
Phospho-Cofilin1 (S-3); serum, day 45, p-value 0.006
  Phospho-Cofilin1 concentration: 8.35 ± 1.15 ng/µL
Phospho-Cofilin1 (S-3); tumor tissue lysate, p-value 0.001
  Phospho-Cofilin1 concentration: 7.14 ± 1.34 ng/µL
MDA-MB-231 cells [9]; 72 h
  population of apoptotic cells, dose dependence: increased with increasing FGDWS doses P1 to P3
MDA-MB-231 cells [9]; higher dose of peptide (P3 300 μm), or in combination with Dox
  apoptotic cell population: 38.3%
Rac1 [10]
  pKd: 6.09
Rac1 [10]; SPR, Rac1 immobilized on CM5 (4000 RU), BIAevaluation 3.0
  KA (association constant): 1.24e+06 M⁻¹
Cofilin1; serum, day 45, p-value 0.028
  Cofilin1 concentration: 2.68 ± 0.28 ng/µL
Cofilin1; tumor tissue lysate, p-value 0.0048
  Cofilin1 concentration: 2.83 ± 0.53 ng/µL
